PMC2118398 (The Journal of Experimental Medicine, 2006)
Blank lines part the entries; values can stand above or below the molecule they belong to.

Assays:
[1] = biological target: CXCR7 (SDF-1 binding site on MCF-7 cells) (Homo sapiens, UniProt P25106); experiment: Radioligand
[2] = biological target: CXCR4 (CEM-NKr cells) (Homo sapiens, UniProt P61073); experiment: 125I SDF-1 competition binding to CEM-NKr cells
How it was run: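 Whole CEM-NKr cells were incubated with 125I SDF-1 in the presence of unlabeled SDF-1α, a CXCR4 antagonist, or a CXCR7 antagonist as competitors. Cell-bound radioactivity was counted in a γ counter.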

[3] = tested on: CEM-NKr cells; experiment: Calcium mobilization in CEM-NKr cells; assay type: cell-based, human; settings: unpublished data
How it was run: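 Cells were loaded with the ratiometric intracellular dye Indo-1, and the calcium response was recorded on addition of SDF-1α.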

[4] = tested on: CEM-NKr cells; experiment: Cell migration of CEM-NKr cells; assay type: cell-based, human; settings: unpublished data
How it was run: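 Cells in chemotaxis buffer (HBSS with Ca2+, Mg2+, 0.1% BSA) were placed above a 3 or 5 μm pore filter, sized to the cells, with chemokine in the lower chamber. After 90 min at 37°C, filters were removed, CyQuant was added to the lower chamber, and migrated cells were read at 540 nm.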

[5] = tested on: human lung carcinoma A549; experiment: A549 human lung carcinoma xenograft model; assay type: in vivo, mouse; settings: 2 mg/kg intraperitoneally every 2 d; vs vehicle control, P < 0.005
[6] = biological target: human CXCR7 (RDC1) (Homo sapiens, UniProt P25106); experiment: Radioligand; assay type: binding
Chain of human CXCR7 (RDC1) (P25106 whole entry): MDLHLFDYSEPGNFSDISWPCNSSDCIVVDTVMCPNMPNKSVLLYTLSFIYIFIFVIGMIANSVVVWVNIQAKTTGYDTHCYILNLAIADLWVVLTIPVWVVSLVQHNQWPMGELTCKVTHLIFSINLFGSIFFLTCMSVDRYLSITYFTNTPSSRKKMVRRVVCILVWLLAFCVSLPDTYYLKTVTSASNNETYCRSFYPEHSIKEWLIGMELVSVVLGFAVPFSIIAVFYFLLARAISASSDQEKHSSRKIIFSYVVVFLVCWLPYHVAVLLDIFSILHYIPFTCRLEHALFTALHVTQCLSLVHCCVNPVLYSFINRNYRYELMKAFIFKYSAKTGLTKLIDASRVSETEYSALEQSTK

[7] = biological target: CXCR7 (SDF-1 binding site on fetal liver cells) (Mus musculus, UniProt P56485); settings: 125I SDF-1
Chain of CXCR7 (SDF-1 binding site on fetal liver cells) (P56485 whole entry): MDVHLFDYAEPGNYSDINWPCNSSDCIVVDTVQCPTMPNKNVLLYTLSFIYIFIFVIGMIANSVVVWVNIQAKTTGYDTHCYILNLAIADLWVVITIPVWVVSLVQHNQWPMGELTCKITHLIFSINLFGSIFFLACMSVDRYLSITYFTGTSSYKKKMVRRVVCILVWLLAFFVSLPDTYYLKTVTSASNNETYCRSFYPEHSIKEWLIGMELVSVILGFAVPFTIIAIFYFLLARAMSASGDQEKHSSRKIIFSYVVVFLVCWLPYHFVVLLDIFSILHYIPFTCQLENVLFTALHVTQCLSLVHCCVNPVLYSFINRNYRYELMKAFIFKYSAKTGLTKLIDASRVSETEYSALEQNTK

[8] = biological target: CXCR7 on mouse B cell lymphoma BCL1 (Mus musculus, UniProt P56485); experiment: 125I SDF-1 binding profile on BCL1 cells; settings: Fig. 3 B; 100 nM chemokine, 10 μM small molecules
Chain of CXCR7 on mouse B cell lymphoma BCL1 (P56485 whole entry): as above
How it was run: (§1)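 Intact cells bound 125I SDF-1 with or without 100 nM unlabelled chemokine, 10 μM CXCR7 antagonist or 10 μM CXCR4 antagonist. Cell-bound radioactivity was counted in a γ counter. CXCR7 binding was taken as binding displaced by unlabelled ligand or the CXCR7 antagonist but not by the CXCR4 antagonist.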

[9] = biological target: CXCR7 on human cervical carcinoma HeLa cells (Homo sapiens, UniProt P25106); experiment: 125I SDF-1 binding profile on HeLa cells; settings: Fig. 3 B; 100 nM chemokine, 10 μM small molecules
Chain of CXCR7 on human cervical carcinoma HeLa cells (P25106 whole entry): as the sequence (P25106 whole entry) above
How it was run: as §1

[10] = tested on: MCF-7 cells; experiment: Calcium mobilization in MCF-7 cells; assay type: cell-based, human; settings: agonist response
How it was run: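 Cells were loaded with the ratiometric dye Indo-1 and stimulated with 10 nM SDF-1α. The intracellular calcium trace was recorded around ligand addition. The analysis was reproduced in at least 10 independent studies.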

[11] = tested on: MCF-7 cells; experiment: Cell migration of MCF-7 cells; assay type: cell-based, human; settings: agonist response
How it was run: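 Cells in HBSS with Ca2+, Mg2+ and 0.1% BSA were placed above a filter (3 or 5 μm pores, chosen by cell size) in a 96-well microchamber, with chemokine below. After 90 min at 37°C in humidified air, the filter was removed. Cells in the lower chamber were quantified with CyQuant fluorescence at 540 nm.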

Chain of CXCR7 (SDF-1 binding site on MCF-7 cells) (P25106 whole entry): as above
Chain of CXCR4 (CEM-NKr cells) (P61073 whole entry): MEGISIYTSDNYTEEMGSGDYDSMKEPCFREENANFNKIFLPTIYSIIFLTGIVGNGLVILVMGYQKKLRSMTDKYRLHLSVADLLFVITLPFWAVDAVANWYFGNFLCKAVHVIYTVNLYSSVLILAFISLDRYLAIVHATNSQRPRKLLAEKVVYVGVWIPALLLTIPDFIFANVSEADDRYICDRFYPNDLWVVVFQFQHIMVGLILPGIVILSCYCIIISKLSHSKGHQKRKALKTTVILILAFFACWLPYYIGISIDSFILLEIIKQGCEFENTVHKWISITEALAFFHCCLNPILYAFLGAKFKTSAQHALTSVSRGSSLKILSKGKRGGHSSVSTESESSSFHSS

- inhibition of 125I SDF-1 binding to MCF-7 cells (in words) [1]: not to MCF-7 cells
- inhibition of 125I SDF-1 binding to CEM-NKr cells (in words) [2]: inhibited binding
Molecule: c1cc(CN2CCCNCCNCCCNCC2)ccc1CN1CCCNCCNCCCNCC1 [AMD3100]
- inhibition of SDF-1-induced calcium mobilization in CEM-NKr cells [3]: inhibited all functions
- inhibition of SDF-1-induced cell migration of CEM-NKr cells [4]: inhibited all functions

Molecule: N[C@@H](Cc1ccc(N(CCCl)CCCl)cc1)C(=O)O [Melphalan]
- tumor volume at 49 d, A549 model (positive control) [5]: reduced tumor volume

- inhibition of 125I I-TAC binding to MCF-7 cells (in words) [1]: no inhibitory effect
- inhibition of 125I SDF-1 binding to MCF-7 cells (in words) [1]: no inhibitory effect
Molecule: IP10: chemokine IP10 (CXCL10), thought to bind only CXCR3

- inhibition of 125I SDF-1 binding to MCF-7 cells (in words) [1]: strongly displaced
- inhibition of 125I SDF-1 binding to RDC1 (CXCR7) transfectants (in words) [6]: blocked
- inhibition of the SDF-1 binding site of E13 embryos of CXCR4-/- mice [7]: inhibited
- inhibition of 125I SDF-1 binding to BCL1 cells [8]: inhibited
- inhibition of 125I SDF-1 binding to HeLa cells [9]: inhibited
Molecule: I-TAC: CXC chemokine interferon-inducible T cell α chemoattractant, also known as CXCL11
- chemokine-induced calcium mobilization in MCF-7 cells [10]: failed to induce
- chemokine-induced migration of MCF-7 cells [11]: failed to induce

- inhibition of 125I I-TAC binding to MCF-7 cells (in words) [1]: no inhibitory effect
- inhibition of 125I SDF-1 binding to MCF-7 cells (in words) [1]: no inhibitory effect
Molecule: Mig: chemokine Mig (CXCL9), thought to bind only CXCR3
